# According to BindingDB's records for doi:10.1016/j.bmc.2011.09.065 (2011):
# Target: Amyloid-beta precursor protein (Homo sapiens, UniProt P05067)
# Test: Binding affinity to human amyloid beta (1 to 42) fibril by fluorescence intensity assay
# Method in brief: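 Fibrils grown from human insulin (3 mg/mL, Tris-HCl 50 mM pH 3), E. coli-expressed human α-syn (3 mg/mL, pH 7.4) or Aβ(1–42) (0.5 mg/ml, 1% NH4OH). Fibril level taken as supernatant protein depletion. Plate-reader intensity read at each ligand's maximal excitation/emission wavelengths, dye blanks subtracted. Kd from single-site saturation fit.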
# Sequence of Amyloid-beta precursor protein (P05067 whole entry): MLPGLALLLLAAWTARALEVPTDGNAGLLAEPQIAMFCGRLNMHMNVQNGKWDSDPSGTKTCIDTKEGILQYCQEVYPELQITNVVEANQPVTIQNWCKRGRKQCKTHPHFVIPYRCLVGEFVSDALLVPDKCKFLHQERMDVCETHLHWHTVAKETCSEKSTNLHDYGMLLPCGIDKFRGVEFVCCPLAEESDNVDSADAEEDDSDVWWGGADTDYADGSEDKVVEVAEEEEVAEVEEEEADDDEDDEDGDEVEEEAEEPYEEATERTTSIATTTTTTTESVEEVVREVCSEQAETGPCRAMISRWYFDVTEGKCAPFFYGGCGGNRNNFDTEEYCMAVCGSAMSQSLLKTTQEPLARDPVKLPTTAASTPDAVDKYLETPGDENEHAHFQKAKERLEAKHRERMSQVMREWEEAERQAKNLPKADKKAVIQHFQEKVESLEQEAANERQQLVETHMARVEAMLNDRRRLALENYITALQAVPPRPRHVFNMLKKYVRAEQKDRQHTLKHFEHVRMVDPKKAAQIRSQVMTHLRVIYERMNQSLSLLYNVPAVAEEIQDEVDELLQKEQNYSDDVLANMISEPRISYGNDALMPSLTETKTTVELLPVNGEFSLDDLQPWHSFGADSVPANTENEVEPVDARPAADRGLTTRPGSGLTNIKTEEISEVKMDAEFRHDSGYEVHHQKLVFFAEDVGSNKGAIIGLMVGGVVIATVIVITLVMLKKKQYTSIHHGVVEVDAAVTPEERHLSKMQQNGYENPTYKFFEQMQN
row,Kd [nM],SMILES
1,192,CN(CCF)c1ccc(/C=C/c2nc3ccccc3n2C)cc1
2,167,CN(CCF)c1ccc(/C=C\c2nc3ccccc3o2)cc1
3,286,CN(CCF)c1ccc(/C=C\c2nc3ccccc3n2C)cc1
4,278,CN(CCF)c1ccc(/C=C/c2nc3ccccc3[nH]2)cc1
5,42,CN(CCF)c1ccc(/C=C\c2nc3ccccc3s2)cc1
6,91,CN(CCF)c1ccc(/C=C/c2nc3ccccc3s2)cc1
7,222,CN(CCF)c1ccc(/C=C/c2nc3ccccc3o2)cc1
